Results as given in PubChem BioAssay.
Calls of active or inactive are those of the source.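 How the source made its calls, unless noted: active means fluorescence slope after compound addition differing from the mean of all tested samples at 99.7% confidence, mostly higher but some lower; inactive means the rest.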

Legend:
[1] = inhibitors of TNFa-induced NFkB p65 translocation, primary screen, imaging, HUVEC, MLSMR starter and 10KST1 sets (AID 438;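 active means inhibition above 20% together with a positive visual image hit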;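 further: compound added about 3h40 before a 20 min TNFalpha stimulation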;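 on inhibition: signal is the nuclear over cytoplasmic p65 intensity ratio per well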); conditions: HUVEC TNFa-induced p65 nuclear translocation; cell count: measured here: nuclei count (cytotoxicity indicator), at 2.08 µM; inhibition: at 2 µM, stronger effect = higher value, 0% TNFa-plus-vehicle, 100% no-TNFa wells
[2] = inhibitors of mutant huntingtin aggregation, primary screen, imaging, exon1htt(103Q)mCFP cells, high-content imaging (AID 483;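 active means visual image review flags a hit and inhibition of aggregation exceeds 20%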;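 further: compound exposure lasted 3 days before fixation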;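 on nuclei count: percent of the per-plate median nuclei count of sample wells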); conditions: exon1htt(103Q)mCFP cell line, aggregate imaging, at 2 µM; inhibition of aggregation: stronger effect = higher value; nuclei count: measured here: cell count, toxicity
[3] = inhibitors of E-selectin induction by TNFa, primary screen, imaging, HUVEC, immunofluorescence, MLSMR starter and 10KST1 sets (AID 487;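 active means visually confirmed hit in the image check and inhibition above 20%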;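 on inhibition: signal is fraction of cell area covered by stained E-selectin grains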;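 on nuclei count: 100% = median nuclei count of all wells on the same plate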); conditions: HUVEC TNFalpha-induced E-selectin immunofluorescence imaging, at 2 µM; inhibition: stronger effect = higher value; nuclei count: measured here: cell number, toxicity
[4] = molecular target: Voltage-gated potassium channel subunit beta-2 (Rattus norvegicus) (UniProt P62483); test: KvBeta enzyme negative modulators, primary screen, biochemical, NADPH fluorescence (AID 622;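 active means fluorescence slope higher than the sample average by over 3 SD, cut at about -0.22 in these data, passing the limit was not always enough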;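 further: slope of raw intensity against log time taken from 70 to 1610 s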); conditions: recombinant KvBeta, 4-cyanobenzaldehyde reduction, at 10 µM, stronger effect = higher value
Sequence of Voltage-gated potassium channel subunit beta-2 (Rattus norvegicus) (P62483 whole entry, looked up): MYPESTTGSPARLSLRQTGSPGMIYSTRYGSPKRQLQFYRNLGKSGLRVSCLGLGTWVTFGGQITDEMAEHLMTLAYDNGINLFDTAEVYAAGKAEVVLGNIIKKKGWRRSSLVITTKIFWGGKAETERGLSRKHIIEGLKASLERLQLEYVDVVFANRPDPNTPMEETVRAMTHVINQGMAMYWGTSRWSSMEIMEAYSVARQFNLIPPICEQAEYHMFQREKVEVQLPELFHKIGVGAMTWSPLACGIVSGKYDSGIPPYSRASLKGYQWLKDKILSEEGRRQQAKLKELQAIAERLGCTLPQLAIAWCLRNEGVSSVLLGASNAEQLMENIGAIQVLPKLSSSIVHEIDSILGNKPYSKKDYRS

[5] = molecular target: Voltage-gated potassium channel subunit beta-2 (Rattus norvegicus) (UniProt P62483); test: KvBeta positive modulators, primary screen, biochemical, NADPH fluorescence (AID 623;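 active means NADPH fluorescence slope more negative than the mean of all samples by about 3 SD, 99.7% confidence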;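 further: fluorescence intensity change per second fitted from 20 to 320 s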); conditions: Recombinant KvBeta, NADPH fluorescence decrease slope, 10 min; at 10 µM; stronger effect = lower value
[6] = molecular target: Muscarinic acetylcholine receptor M4 (Homo sapiens) (UniProt P08173); test: compounds altering M4/GIRK thallium flux, either direction, primary screen, M4 allosteric agonist project, cell-based, HEK293 M4/GIRK, BTC-AM (AID 625); conditions: at 10 µM, actives lie on both sides;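 further: thallium influx through GIRK channels coupled to M4 in HEK293 cells with BTC-AM dye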
Sequence of Muscarinic acetylcholine receptor M4 (Homo sapiens) (P08173 whole entry, looked up): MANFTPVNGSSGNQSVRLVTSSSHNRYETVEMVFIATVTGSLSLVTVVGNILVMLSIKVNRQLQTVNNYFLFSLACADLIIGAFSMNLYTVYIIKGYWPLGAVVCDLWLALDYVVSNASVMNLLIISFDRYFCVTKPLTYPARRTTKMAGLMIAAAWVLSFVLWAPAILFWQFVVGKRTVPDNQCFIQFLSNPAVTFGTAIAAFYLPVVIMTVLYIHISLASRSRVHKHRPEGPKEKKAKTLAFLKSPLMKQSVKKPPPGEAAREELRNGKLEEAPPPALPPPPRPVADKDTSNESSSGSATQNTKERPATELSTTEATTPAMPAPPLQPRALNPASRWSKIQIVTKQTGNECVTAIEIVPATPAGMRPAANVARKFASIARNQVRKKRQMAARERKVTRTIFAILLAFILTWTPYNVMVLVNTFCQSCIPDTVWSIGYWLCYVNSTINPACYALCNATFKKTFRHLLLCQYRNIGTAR
Procedure, shortened: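 Material: M4/GIRK1/GIRK2 stable HEK293 cell line. Medium: pH 7.3 thallium assay buffer. Dosing: single compound concentration, 10 µM final. Schedule: 1 h dye loading, 2 min kinetic read. Measured by: kinetic fluorescence with BTC-AM dye. Read-out: post-addition slope, 15–24 s, of baseline-normalized fluorescence. Benchmarks: carbachol and DMSO controls.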

[7] = inhibitors of Sendai virus-induced IRF3 signaling, primary screen, TLR/RLR signaling modifier project, cell-based, Sendai virus stimulus, luciferase, 10K MLSCN set (AID 602276;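 active means inhibition at or above 50% at 10 µM; inactive means inhibition below 50%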;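 further: firefly luciferase from ISG56 promoter only with Renilla not read in this screen; 0% = Sendai virus plus DMSO and 100% = medium plus DMSO without virus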); conditions: HEK293 RL24 IRF3 luciferase reporter, at 10 µM, stronger effect = higher value
[8] = inhibitors of poly I:C-induced TLR3 signaling, primary screen, cell-based, poly I:C stimulus, luciferase, 10K MLSCN set (AID 602277;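 active means inhibition of the reporter signal at or above 50%; inactive means inhibition below 50%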); conditions: HEK293-TLR3 RL24 IRF3 luciferase reporter, at 10 µM, stronger effect = higher value

| SMILES | cell count [1] | inhibition [1] | inhibition of aggregation [2] | nuclei count [2] [%] | inhibition [3] | nuclei count [3] [%] | fluorescence slope [4] | NADPH fluorescence slope [5] | fluorescence slope [6] | inhibition [7] | inhibition [8] |
| --- | --- | --- | --- | --- | --- | --- | --- | --- | --- | --- | --- |
| O=C(NC1CC2CCC1C2)C1COc2ccccc2O1 (centres undefined) | 297 | -3.7% (inactive) | 1.9% (inactive) | 89.3 | 18.8% (inactive) | 97.5 | -0.46 (inactive) | -3.9e-05 (inactive) | 0.00453 (inactive) | 0.357% (inactive) | -2.86% (inactive) |
| CCc1nnc(NC(=O)c2cccc(C(=O)Nc3nnc(CC)s3)n2)s1 | 700 | -23.3% (inactive) | 13.6% (inactive) | 120 | -18.7% (inactive) | 107 | -0.398 (inactive) | -3.4e-05 (inactive) | 0.00556 (inactive) | -5.37% (inactive) | -13.7% (inactive) |
| O=C1CC(c2ccco2)CC(O)=C1C=NCC1NCCc2ccccc21 (centres undefined) | 330 | -2.8% (inactive) | 5.8% (inactive) | 94.2 | -123% (inactive) | 125 | -0.511 (inactive) | 2.1e-05 (inactive) | 0.00572 (inactive) | 17.9% (inactive) | 27.2% (inactive) |
| Cc1cc(NC(=O)CSc2nc3ccsc3c(=O)n2NC(=O)c2ccccc2)no1 | 317 | -1.2% (inactive) | -4.7% (inactive) | 102 | -234% (inactive) | 117 | -0.449 (inactive) | 9e-05 (inactive) | 0.00651 (inactive) | -39.7% (inactive) | -61.1% (inactive) |
| COc1ccccc1NC1=NC2(CCCC2)N=C(N)N1 | 313 | -9.5% (inactive) | -26.7% (inactive) | 115 | 18% (inactive) | 124 | -0.569 (inactive) | -6.5e-06 (inactive) | 0.00551 (inactive) | 7.65% (inactive) | 19.3% (inactive) |
| COc1cc(C(=O)N2c3ccccc3CC2C)cc(OC)c1OC (centres undefined) | 348 | 4.3% (inactive) | -6.3% (inactive) | 89 | -13.9% (inactive) | 113 | -0.296 (inactive) | -2.6e-05 (inactive) | 0.0071 (inactive) | 17.5% (inactive) | 33.5% (inactive) |
| Cc1ccc(-c2ccc(=O)n(CCC(=O)NCc3ccccn3)n2)cc1 | 366 | -15.6% (inactive) | -2.2% (inactive) | 99.9 | -2.7% (inactive) | 108 | -0.534 (inactive) | -3e-05 (inactive) | 0.00635 (inactive) | 14.5% (inactive) | 21.8% (inactive) |
| CC(C)NC(=O)CSc1nnc(-c2ccc(C(C)(C)C)cc2)n1C | 563 | -16% (inactive) | -4.3% (inactive) | 96.8 | 8% (inactive) | 117 | -0.465 (inactive) | 5.2e-06 (inactive) | 0.00698 (inactive) | 4.36% (inactive) | 1.25% (inactive) |
| Cc1ccc(SCCC(=O)N(C)C)cc1 | 637 | -8.6% (inactive) | 10.5% (inactive) | 89.8 | -143% (inactive) | 103 | -0.459 (inactive) | -2.6e-05 (inactive) | 0.00561 (inactive) | -10.8% (inactive) | -52.8% (inactive) |
| COc1cccc(Nc2c(F)c(F)c(F)c(F)c2C(=O)O)c1 | 246 | -4% (inactive) | 9.3% (inactive) | 77.5 | -11.9% (inactive) | 96.6 | -0.587 (inactive) | -3.3e-05 (inactive) | 0.00658 (inactive) | 10.2% (inactive) | 11.4% (inactive) |
| CCSc1nnc(NC(=O)c2nn(C(C)C)c(=O)c3ccccc23)s1 | 221 | 3.9% (inactive) | 15.4% (inactive) | 71.5 | 31.6% (inactive) | 94 | -0.408 (inactive) | -0.000337 (inactive) | 0.00464 (inactive) | 9.39% (inactive) | 11.7% (inactive) |
| O=C(O)c1ccc(-n2nnnc2Oc2ccccc2C(=O)N2CCOCC2)cc1 | 478 | -20.3% (inactive) | -2.2% (inactive) | 53.4 | 2.2% (inactive) | 89.9 | -0.482 (inactive) | -1.8e-05 (inactive) | 0.0048 (inactive) | 21% (inactive) | 12.5% (inactive) |
| Cc1cc(C)nc(SCc2nnc(SCc3ccccc3Cl)o2)n1 | 428 | -8.3% (inactive) | 16.9% (inactive) | 110 | -33.4% (inactive) | 98.3 | -0.468 (inactive) | -0.000278 (inactive) | 0.00428 (inactive) | 6.47% (inactive) | 0.418% (inactive) |
| Cc1nc2ccccc2c(=O)n1NC(=O)c1ccc(F)cc1Cl | 302 | 5% (inactive) | 9.2% (inactive) | 87.5 | 21.5% (inactive) | 70.3 | -0.483 (inactive) | -2.3e-05 (inactive) | 0.00433 (inactive) | 10.8% (inactive) | 8.86% (inactive) |
| CCOc1ccc(C(CC(=O)O)NC(=O)c2ccco2)cc1OC (centres undefined) | 562 | 1.8% (inactive) | -9.7% (inactive) | 113 | 22.7% (inactive) | 106 | -0.35 (inactive) | -3.7e-05 (inactive) | 0.00565 (inactive) | 9.42% (inactive) | 29.4% (inactive) |
| O=C(CSc1nnc(-c2cccnc2)o1)Nc1ccccn1 | 328 | 3.2% (inactive) | 7.3% (inactive) | 99.4 | -60.6% (inactive) | 131 | -0.317 (inactive) | 5.1e-06 (inactive) | 0.0082 (inactive) | -56.5% (inactive) | -126% (inactive) |
| Cn1nc(-c2ccc(C(=O)N3CCN(c4ccccc4)CC3)cc2)c2ccccc2c1=O | 769 | -4% (inactive) | 10.9% (inactive) | 90.3 | -13.7% (inactive) | 110 | -0.552 (inactive) | -4.4e-05 (inactive) | 0.00744 (inactive) | -31.8% (inactive) | -26.4% (inactive) |
| O=S(=O)(NCC1CCCO1)c1ccc(S(=O)(=O)N2CCc3ccccc3C2)cc1 (centres undefined) | 685 | -4.3% (inactive) | -21.6% (inactive) | 97.8 | -132% (inactive) | 140 | -0.525 (inactive) | -3.8e-05 (inactive) | 0.00466 (inactive) | 19.5% (inactive) | 19.5% (inactive) |
| CC(C)(C)n1ncc2c(=O)n(CC(=O)NCCc3ccccc3)cnc21 | 457 | 3.9% (inactive) | 7.3% (inactive) | 95.2 | 27.5% (inactive) | 92.8 | -0.595 (inactive) | 1.3e-05 (inactive) | 0.0063 (inactive) | -40.8% (inactive) | -58.1% (inactive) |
